# Source: PMC11601626 (bioRxiv, 2024)
# Changes are numbered by the printed parent chain. Names may count otherwise.
# B1: GST-PHRF1^RP(P221L): GST-PHRF1^RP with P221 mutated to leucine (protein)
# chain: SCPICLNAFRDQAVGTPENCAHYFCLDCIVEWSKNANSCPVDRTLFKCICIRAQFGGKILRKIPVENTKASEEEEDPTFCEVCGRSDREDRLLLCDGCDAGYHMECLDPPLQEVLVDEWFCPECAA
# modifications: left off: GST, end not stated, kept
# B2: GST-PHRF1^RP: GST-tagged PHRF1 RING-PHD region, residues 107–232 of PHRF1 (protein)
# chain: B1 chain with L115P
# modifications: left off: GST, end not stated, kept
# Legend:
# [1] = tested on: HCT116 cells; experiment: Colony formation assay under zeocin; assay type: cell-based, human; conditions: ∆PHRF1 HCT116 cells, complemented; effect greater with WT than P221L
# Outline: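 Cells were Control+EV, ∆PHRF1+EV, and ∆PHRF1 complemented with 3XFlag-PHRF1 WT or P221L. They were harvested near 70% confluence and seeded at 500 cells/well in biological triplicate, then left to adhere overnight at 37°C. Medium was replaced with zeocin at 0, 0.375, 0.75 and 1.5 µg/mL for 9 days undisturbed. Cells were fixed in 4% formaldehyde and stained with 0.5% crystal violet; growth area was measured per imaged well.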
# [2] = tested on: HCT116 cells; experiment: Live-cell imaging growth analysis; assay type: cell-based, human; conditions: ∆PHRF1 HCT116 cells, complemented; no zeocin; Incucyte, one week; n = 3
# Outline: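 Control+EV, ∆PHRF1+EV and WT- or P221L-complemented ∆PHRF1 lines were grown in McCoy's 5A with 10% FBS and penicillin/streptomycin at 37°C, 5% CO₂. They were harvested near 70% confluence and seeded at 1,000 cells/well in biological triplicate. Imaging began immediately: every 4 h for one week, 10X objective, four fields per well. Confluence was scored as percentage of area occupied by cells.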
# [3] = tested on: HeLa cells (control and ∆PHRF1); experiment: Zeocin DNA damage recovery assay, γH2A.X intensity/nucleus, HeLa; assay type: cell-based, human; conditions: qGAM; 50 μg/mL zeocin 30 minutes, washout 0-26 h; p-value 4.79x10-5 (Wald)
# [4] = target: unmodified biotinylated nucleosome (EpiCypher) (human) (UniProt P68431); experiment: BLI
# [5] = tested on: differentially modified biotinylated nucleosomes; experiment: Nucleosome pulldown assay; assay type: binding; conditions: 2.5 pmol protein, 12.5 pmol nucleosomes, pH 7.5, 4°C overnight
# Outline: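 Binding buffer: 50 mM Tris-HCl pH 7.5, 150 mM NaCl, 0.5% BSA, 0.1% NP-40, 10% glycerol. GST-PHRF1 RP, PHD or RP(P221L) was mixed with the modified biotinylated nucleosomes. Beads were washed three times in binding buffer, 5 min each at 4°C with rotation, then taken up in SDS loading dye. Immunoblots used anti-GST for PHRF1 and anti-H3 for nucleosome presence.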
# [6] = tested on: biotinylated unmodified nucleosomes; experiment: Biolayer interferometry; assay type: binding; conditions: BLI; protein 25 to 1.625 μM; pH 7.0; 37°C; KD n.d.
# [7] = tested on: H3 (1–20)-FAM; experiment: Histone peptide fluorescence polarization; assay type: binding; conditions: protein 50 to 0.0061 μM, pH 8.0, KD n.d.
# [8] = tested on: GST-PHRF1^RP(P221L); experiment: Histone peptide microarray with GST-PHRF1^RP; assay type: binding, human; conditions: over 300 differentially-modified histone peptides
# [9] = tested on: differentially modified biotinylated nucleosomes; experiment: dCypher nucleosome alphascreen binding assay; conditions: GST-PHRF1^RP 3 nM, nucleosomes 10 nM, duplicate
molecule,measurement,setting,value
3XFlag-PHRF1^P221L: 3XFlag-tagged PHRF1 P221L mutant expressed by lentivirus in HCT116 ∆PHRF1 cells,"rescue of colony growth at 0.375 μg/mL zeocin, in words",[1],partial rescue of growth
same,"rescue of growth under normal conditions, in words",[2],partially rescuing the growth phenotype
3XFlag-PHRF1^WT: N-terminally 3XFlag-tagged PHRF1 expressed by lentivirus in HCT116 ∆PHRF1 cells,"rescue of colony growth at 0.375 μg/mL zeocin, in words",[1],partial rescue of growth
same,"rescue of growth under normal conditions, in words",[2],largely rescued the growth defects
"Cc1c(N)nc([C@H](CC(N)=O)NC[C@H](N)C(N)=O)nc1C(=O)N[C@H](C(=O)N[C@H](C)[C@@H](O)[C@H](C)C(=O)N[C@H](C(=O)NCCC1=N[C@@H](c2nc(C(=O)NCCCCN=C(N)N)cs2)CS1)[C@@H](C)O)[C@@H](O[C@@H]1O[C@@H](CO)[C@@H](O)[C@H](O)[C@@H]1O[C@H]1O[C@H](CO)[C@@H](O)[C@H](OC(N)=O)[C@@H]1O)c1cnc[nH]1 [zeocin, phleomycin D1]","Parametric Coefficient, γH2A.X intensity/nucleus, ∆PHRF1 vs Control",[3],−345.25
"GST-PHRF1^RP (RING-PHD region of PHRF1, residues 107-232) (from UniProt Q9P1Y6 107-232) (domain or fragment)",Kd,[4],1010 nM
B1,"nucleosome interaction of P221L mutant, in words",[5],abolished all nucleosome interaction
same,"binding to nucleosomes, in words",[6],no detectable binding to nucleosomes
same,"binding to H3 1–20(FAM), in words",[7],little to no observable binding
same,"binding to histone peptides, in words",[8],virtually no binding to any histone peptide on the microarray
B2,"nucleosome binding, H3K9me3 versus unmodified, in words",[9],heightened binding
